Reference: article PMC5108443 (Cardiovascular Therapeutics, 2016)
Blank lines part the entries; values can stand above or below the compound they belong to.

Tests used:
[1] = Steady-state plasma pharmacokinetics of LCZ696 analytes; type: in vivo, human; settings: for T1/2, mean (SD): LCZ696 200 mg bid (Day 21), patients with stable HF; for Exposure in patients with HF higher than in healthy subjects: LCZ696 200 mg bid, healthy-subject exposure from ref 20; for Dose proportionality of Cmax and AUC0-12 h: between LCZ696 100- and 200-mg doses; for Tmax / AUC(0-t) / Cmax: human, plasma
urine cGMP = test: Urine cGMP; type: in vivo, human; settings: for Urine cGMP, ratio-to-baseline (95% CI): geometric mean ratio; for Urine cGMP: geometric mean
urine ANP = test: Urine ANP; type: in vivo, human; settings: for Urine ANP, ratio-to-baseline (95% CI): geometric mean ratio; for Urine ANP: geometric mean
[2] = patients with HFrEF, PARADIGM-HF; cited from earlier work
plasma aldosterone = test: Plasma aldosterone; type: in vivo, human
In short: (§1)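 Chronic HF patients (NYHA II–IV, LVEF ≤40%), domiciled on a fixed 3 g sodium/5 g potassium diet. ACEI/ARB stopped over a 24-h run-in. Oral test compound given 100 mg bid for 7 days, then 200 mg bid for 14 days. Plasma drawn at baseline, predose, and 4, 12, 16, 24 h post-dose on Days 7 and 21. Geometric means; ratio-to-baseline with 95% CI by paired t-test on log data.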

[3] = tested on: plasma renin activity (PRA); test: Plasma renin activity; type: in vivo, human; settings: for PRA, ratio-to-baseline (95% CI): geometric mean ratio; for PRA, predose: geometric mean
In short: as §1

plasma ANP = test: Plasma ANP; type: in vivo, human; settings: for Plasma ANP, ratio-to-baseline (95% CI): geometric mean ratio; for Plasma ANP, predose: geometric mean
plasma NT-proBNP = test: Plasma NT-proBNP; type: in vivo, human
In short: as §1

[4] = tested on: plasma endothelin-1 (ET-1); test: Plasma endothelin-1; type: in vivo, human
In short: as §1

[5] = Urinary sodium, potassium and creatinine excretion; type: in vivo, human; settings: either treatment period (100 and 200 mg bid)
In short: (§2)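 Same patients, diet and oral dosing schedule. Urine collected over 24 h as two 12-h fractions (8:00–20:00, 20:00–8:00) at baseline, Day 7 and Day 21. Volume recorded; sodium, potassium and creatinine measured by standard laboratory methods, NT-proBNP by Elecsys immunoassay. Geometric means calculated; ratio-to-baseline by paired t-test on log-transformed data.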

[6] = tested on: plasma renin concentration (PRC); test: Plasma renin concentration; type: in vivo, human; settings: for PRC, ratio-to-baseline (95% CI): geometric mean ratio; for PRC, predose: geometric mean
In short: as §1

urinary NT-proBNP = test: Urinary NT-proBNP; type: in vivo, human
In short: as §2

[7] = Safety and tolerability: adverse events; type: in vivo, human
In short: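 Open-label study in HFrEF patients: 24-h run-in with ACEI/ARB stopped and other HF drugs kept, then oral test compound 100 mg bid for 7 days and 200 mg bid for 14 days. Patients domiciled on a standardized diet of 3 g sodium and 5 g potassium daily. Monitoring by ECG, vital signs, and electrolyte, renal and hepatic panels. Safety set comprised all patients dosed at least once.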

plasma cGMP = test: Plasma cGMP; type: in vivo, human; settings: for Plasma cGMP, ratio-to-baseline (95% CI): geometric mean ratio; for Plasma cGMP, predose: geometric mean
[8] = Day 7 (LCZ696 100 mg bid), N=30
[9] = Day 21 (LCZ696 200 mg bid), N=27
[10] = Day 21, predose, LCZ696 200 mg bid for 14 days

T1/2, mean (SD) ([1]; oral): 13.7 (5.0) h
Exposure in patients with HF higher than in healthy subjects [1]: ~132%
Dose proportionality of Cmax and AUC0-12 h [1]: less than dose‐proportional
Tmax ([1]; oral, 200 mg): ≤ 2 h
AUC(0-t) ([1]; po, 100 mg): 25900 ng·h/mL
Cmax ([1]; po, 100 mg): 3810 ng/mL
Tmax ([1]; po, 100 mg): 2 h
AUC(0-t) ([1]; po, 200 mg): 38800 ng·h/mL
Cmax ([1]; po, 200 mg): 6040 ng/mL
Tmax ([1]; po, 200 mg): 2 h
Compound: CCCCC(=O)N(Cc1ccc(-c2ccccc2-c2nnn[nH]2)cc1)[C@H](C(=O)O)C(C)C [Valsartan, valsartan, reference compound]

Compound: Sacubitril/valsartan [LCZ696]
Urine cGMP, ratio-to-baseline (95% CI) (urine cGMP; Day 7 (LCZ696 100 mg bid)): 1.17 (0.97–1.40) P = 0.090
Urine cGMP (urine cGMP; [8]): 1096.09 nmol
Urine cGMP, ratio-to-baseline (95% CI) (urine cGMP; Day 21 (LCZ696 200 mg bid)): 1.22 (1.01–1.47) P = 0.040
Urine cGMP (urine cGMP; [9]): 1180.57 nmol
Urine ANP, ratio-to-baseline (95% CI) (urine ANP; Day 7 (LCZ696 100 mg bid)): 1.69 (1.40–2.03) P < 0.001
Urine ANP (urine ANP; [8]): 353.42 ng
Urine ANP, ratio-to-baseline (95% CI) (urine ANP; Day 21 (LCZ696 200 mg bid)): 1.82 (1.54–2.17) P < 0.001
Urine ANP (urine ANP; [9]): 378.48 ng
Reduction of CV and all-cause mortality and HF hospitalizations versus enalapril [2]: superior
Predose plasma aldosterone level compared with baseline (plasma aldosterone; Day 7 (LCZ696 100 mg bid)): trend toward a reduction
Decrease in plasma aldosterone levels (plasma aldosterone; Day 21): 21%
Plasma aldosterone, ratio-to-baseline [95% CI] (plasma aldosterone; [10]): 0.79 [0.65–0.95]
PRA, ratio-to-baseline (95% CI) ([3]; Day 7 (LCZ696 100 mg bid)): 3.94 (2.27–6.87) P < 0.001
PRA, predose ([3]; Day 7 (LCZ696 100 mg bid), 29 patients): 2.70 ng/mL/h
PRA, ratio-to-baseline (95% CI) ([3]; Day 21 (LCZ696 200 mg bid)): 2.27 (1.20–4.32) P = 0.014
PRA, predose ([3]; Day 21 (LCZ696 200 mg bid), 26 patients): 1.64 ng/mL/h
Plasma ANP, ratio-to-baseline (95% CI) (plasma ANP; Day 7 (LCZ696 100 mg bid)): 0.92 (0.80–1.05) P = 0.223
Plasma ANP, predose (plasma ANP; [8]): 105.20 pg/mL
Plasma ANP, ratio-to-baseline (95% CI) (plasma ANP; Day 21 (LCZ696 200 mg bid)): 1.00 (0.80–1.26) P = 0.986
Plasma ANP, predose (plasma ANP; [9]): 110.83 pg/mL
Plasma ANP versus baseline (plasma ANP; either treatment period (100 and 200 mg bid)): not significantly different from baseline
Plasma NT-proBNP, ratio-to-baseline [95% CI] (plasma NT-proBNP; Day 7 (LCZ696 100 mg bid)): 0.53 [0.45–0.62]
Plasma NT-proBNP, ratio-to-baseline [95% CI] (plasma NT-proBNP; Day 21 (LCZ696 200 mg bid)): 0.56 [0.45–0.70]
Predose plasma ET-1 level compared with baseline ([4]; Day 7 (LCZ696 100 mg bid)): trend toward a reduction
Plasma ET-1, ratio-to-baseline [95% CI] [4, 10]: 0.80 [0.71–0.91]
Change in mean urinary sodium, potassium, and creatinine excretion [5]: No statistically significant changes
PRC, ratio-to-baseline (95% CI) ([6]; Day 7 (LCZ696 100 mg bid)): 4.30 (2.78–6.64) P < 0.001
PRC, predose [6, 8]: 42.64 pg/mL
PRC, ratio-to-baseline (95% CI) ([6]; Day 21 (LCZ696 200 mg bid)): 3.50 (2.13–5.76) P < 0.001
PRC, predose [6, 9]: 34.11 pg/mL
Urinary NT-proBNP, ratio-to-baseline (urinary NT-proBNP; after LCZ696 100 mg bid for 7 days): 0.68
Urinary NT-proBNP, ratio-to-baseline (urinary NT-proBNP; after LCZ696 200 mg bid for 14 days): 0.74
Dose relation of the frequency of AEs ([7]; 100 vs 200 mg bid): not dose related
Deaths or serious AEs during the study ([7]; LCZ696 100 mg bid 7 days then 200 mg bid 14 days, 30 patients): No deaths or serious AEs occurred
Subjects with AE ([7]; LCZ696 100 mg bid (N=30), 7-day titration period): 16 (53.3%) n (%)
Overall tolerability ([7]; LCZ696 100 mg bid for 7 days and 200 mg bid for 14 days): well tolerated
Subjects with AE ([7]; LCZ696 200 mg bid (N=30), 14-day treatment period): 15 (50.0%) n (%)
Subjects with AE ([7]; Total (N=30)): 21 (70.0%) n (%)
Patients who completed the study treatment as per protocol ([7]; of 30 patients): 27 (90%) n (%)
Hypotension reported as an AE ([7]; whole study): not reported
Plasma cGMP, ratio-to-baseline (95% CI) (plasma cGMP; Day 7 (LCZ696 100 mg bid)): 1.24 (1.06–1.45) P = 0.008
Plasma cGMP, predose (plasma cGMP; Day 7 (LCZ696 100 mg bid), N=30, patients with HFrEF): 13.83 nmol/L
Plasma cGMP, ratio-to-baseline (95% CI) (plasma cGMP; Day 21 (LCZ696 200 mg bid)): 1.38 (1.16–1.65) P < 0.001
Plasma cGMP, predose (plasma cGMP; [9]): 15.07 nmol/L

T1/2, mean (SD) ([1]; oral): 3.9 (3.6) h
Exposure in patients with HF higher than in healthy subjects [1]: approximately 55%
Dose proportionality of Cmax and AUC0-12 h [1]: approximately dose‐proportional
Tmax ([1]; oral, 200 mg): ≤ 0.5 h
AUC(0-t) ([1]; po, 100 mg): 1540 ng·h/mL
Cmax ([1]; po, 100 mg): 1230 ng/mL
Tmax ([1]; po, 100 mg): 0.5 h
AUC(0-t) ([1]; po, 200 mg): 3150 ng·h/mL
Cmax ([1]; po, 200 mg): 2410 ng/mL
Tmax ([1]; po, 200 mg): 0.5 h
Compound: CCOC(=O)[C@H](C)C[C@@H](Cc1ccc(-c2ccccc2)cc1)NC(=O)CCC(=O)O [Sacubitril, sacubitril]

T1/2, mean (SD) ([1]; oral): 18.4 (6.8) h
Exposure in patients with HF higher than in healthy subjects [1]: ~110%
Dose proportionality of Cmax and AUC0-12 h [1]: approximately dose‐proportional
Tmax ([1]; oral, 200 mg): ≤ 2.5 h
AUC(0-t) ([1]; po, 100 mg): 82600 ng·h/mL
Cmax ([1]; po, 100 mg): 9100 ng/mL
Tmax ([1]; po, 100 mg): 2.5 h
AUC(0-t) ([1]; po, 200 mg): 147000 ng·h/mL
Cmax ([1]; po, 200 mg): 16300 ng/mL
Tmax ([1]; po, 200 mg): 2 h
Compound: C[C@H](C[C@@H](Cc1ccc(-c2ccccc2)cc1)NC(=O)CCC(=O)O)C(=O)O [LBQ657]
